How the values were obtained:
Cystine [1] = assay: Inhibition of L-cystine crystallization in aqueous solution assessed as ratio of step velocity in presence of compound to step velocity measured initially in absence of compound at 45 uM by atomic force microscopic analysis
Summary of the method: (§1)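 AFM on the {0001} face of L-cystine crystals. Crystals were regrown for 20 min under flowing supersaturated 2 mM L-cystine (20 mL/h). {1010} step velocity was measured without inhibitor (V0), then with inhibitor at 15, 30 or 45 μM (V). Images were taken about 25 min after inhibitor injection. Result reported as a V/V0 range.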

Cystine [2] = assay: Inhibition of L-cystine crystallization in aqueous solution assessed as ratio of step velocity in presence of compound to step velocity measured initially in absence of compound at 15 uM by atomic force microscopic analysis; summary of the method: as §1
[3] = Drug metabolism in Slc3a1-knockout mouse assessed as (2R)-2-amino-3-[[(2R)-2-amino-3-(1,8-diazaspiro[4.5]decan-8-yl)-3-oxo-propyl]disulfanyl]propanoic acid metabolite formation; format: ADME
Cystine [4] = assay: Inhibition of L-cystine crystallization in aqueous solution assessed as ratio of step velocity in presence of compound to step velocity measured initially in absence of compound at 30 uM by atomic force microscopic analysis; summary of the method: as §1
[5] = Oral bioavailability in Slc3a1-knockout mouse by measuring total parent compound and (2R)-2-amino-3-[[(2R)-2-amino-3-(1,8-diazaspiro[4.5]decan-8-yl)-3-oxo-propyl]disulfanyl]propanoic acid metabolite at 150 micromol/kg or 30 micromol/kg measured upto 24 hrs by LC-MS/MS analysis; format: ADME, organism-based; conditions: in vivo, at 150 µmol/kg
Summary of the method: (§2)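 Male Slc3a1-knockout mice (4 per route) dosed once by oral gavage in normal saline (150 μmol/kg) or by tail vein injection (30 μmol/kg). Saphenous-vein blood drawn into heparinized capillaries before dosing and at 5, 15, 30 min and 1, 4, 8, 24 h. Plasma stored at −80 °C. Parent and mixed-disulfide metabolite M1 quantitated by LC-MS/MS against synthetic M1. Oral bioavailability derived from oral versus iv exposure.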

[6] = Oral bioavailability in Slc3a1-knockout mouse at 150 micromol/kg or 30 micromol/kg measured upto 24 hrs by LC-MS/MS analysis; format: ADME, organism-based; conditions: in vivo, at 150 µmol/kg; summary of the method: as §2
Cystine [7] = assay: Inhibition of L-cystine crystallization in millipore water at room temperature incubated for 72 hrs
Summary of the method: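 Supersaturated L-cystine (2.9 mM) in Millipore water was incubated with varying inhibitor concentrations for 72 h at room temperature and then centrifuged. L-cystine remaining in the supernatant was measured. EC50 was taken from dose–response curves as the concentration giving 50% inhibition of crystallization.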

[8] = Oral bioavailability in Slc3a1-knockout mouse by measuring (2R)-2-amino-3-[[(2R)-2-amino-3-(1,8-diazaspiro[4.5]decan-8-yl)-3-oxo-propyl]disulfanyl]propanoic acid metabolite at 150 micromol/kg or 30 micromol/kg measured upto 24 hrs by LC-MS/MS analysis; format: ADME, organism-based; conditions: in vivo, at 150 µmol/kg; summary of the method: as §2
[9] = (§3) Observed apparent volume of distribution during terminal phase in Slc3a1-knockout mouse at 150 micromol/kg, po or 30 micromol/kg, iv measured upto 24 hrs by LC-MS/MS analysis; format: ADME, organism-based; conditions: in vivo, dose 150 µmol/kg; summary of the method: as §2
[10] = Toxicity in SLC3A1-knockout male mouse assessed as body weight at 150 micromol/kg, po administered daily for 8 weeks (reference value: 20.3 +/- 2.1 g); format: organism-based; conditions: in vivo, 1344 h, dose 150 µmol/kg
[11] = Observed apparent oral clearance in Slc3a1-knockout mouse by measuring (2R)-2-amino-3-[[(2R)-2-amino-3-(1,8-diazaspiro[4.5]decan-8-yl)-3-oxo-propyl]disulfanyl]propanoic acid metabolite at 150 micromol/kg or 30 micromol/kg measured upto 24 hrs by LC-MS/MS analysis; format: ADME; conditions: in vivo, dose 150 µmol/kg; summary of the method: as §2
[12] = Toxicity in SLC3A1-knockout male mouse assessed as animal death at 150 micromol/kg, po administered daily for 4 weeks; format: organism-based; conditions: in vivo, 672 h, dose 150 µmol/kg
[13] = Drug level in SLC3A1-knockout mouse urine assessed as (2R)-2-amino-3-[[(2R)-2-amino-3-(1,8-diazaspiro[4.5]decan-8-yl)-3-oxo-propyl]disulfanyl]propanoic acid metabolite concentration in urine at 30 micromol/kg, iv measured after 24 hrs; format: ADME, organism-based; conditions: in vivo, dose 30 µmol/kg, read-out: Ct
Summary of the method: (§4)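 Urine was collected 24 and 48 h after dosing. Parent and mixed-disulfide metabolite were measured, with the metabolite quantitated against chemically synthesized standard.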

[14] = Observed apparent oral clearance in Slc3a1-knockout mouse at 150 micromol/kg or 30 micromol/kg measured upto 24 hrs by LC-MS/MS analysis; format: ADME; conditions: in vivo, dose 150 µmol/kg; summary of the method: as §2
[15] = Drug level in SLC3A1-knockout mouse urine assessed as (2R)-2-amino-3-[[(2R)-2-amino-3-(1,8-diazaspiro[4.5]decan-8-yl)-3-oxo-propyl]disulfanyl]propanoic acid metabolite concentration in urine at 150 micromol/kg, po measured after 24 hrs; format: ADME, organism-based; conditions: in vivo, dose 150 µmol/kg, read-out: Ct; summary of the method: as §4
[16] = Toxicity in SLC3A1-knockout male mouse assessed as animal death at 150 micromol/kg, po administered daily for 8 weeks; format: organism-based; conditions: in vivo, 1344 h, dose 150 µmol/kg
Summary of the method: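 Slc3a1-knockout male mice, 6 weeks old, bred by Slc3a1 × Slc3a1 mating; one pup per mating treated, one or more littermates as controls. Compound dissolved in water (18.9 mg/mL) and given by daily gavage of 100 μL (150 μmol/kg) for 8 weeks; controls received 100 μL water. Mice were sacrificed at study end, and kidneys and bladders were weighed.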

[17] = Cmax in Slc3a1-knockout mouse by measuring (2R)-2-amino-3-[[(2R)-2-amino-3-(1,8-diazaspiro[4.5]decan-8-yl)-3-oxo-propyl]disulfanyl]propanoic acid metabolite at 150 micromol/kg, po or 30 micromol/kg, iv measured upto 24 hrs by LC-MS/MS analysis; format: ADME, organism-based; conditions: in vivo, dose 150 µmol/kg; summary of the method: as §2
[18] = AUC (0 to t) in Slc3a1-knockout mouse by measuring (2R)-2-amino-3-[[(2R)-2-amino-3-(1,8-diazaspiro[4.5]decan-8-yl)-3-oxo-propyl]disulfanyl]propanoic acid metabolite at 150 micromol/kg, po or 30 micromol/kg, iv measured upto 24 hrs by LC-MS/MS analysis; format: ADME, organism-based; conditions: in vivo, dose 150 µmol/kg; summary of the method: as §2
Cystine [19] = assay: In-vivo inhibition of L-cystine crystallization in SLC3A1-knockout male mouse assessed as reduction in stone formation in bladder at 150 micromol/kg, po administered daily for 8 weeks; format: functional, organism-based; parameters: scale not given: the % may be the effect or the level left; conditions: dose 150.0 µmol/kg
[20] = Half life in Slc3a1-knockout mouse at 150 micromol/kg, po or 30 micromol/kg, iv measured upto 24 hrs by LC-MS/MS analysis; format: ADME, organism-based; conditions: in vivo, dose 150 µmol/kg; summary of the method: as §2
[21] = Half life in Slc3a1-knockout mouse by measuring (2R)-2-amino-3-[[(2R)-2-amino-3-(1,8-diazaspiro[4.5]decan-8-yl)-3-oxo-propyl]disulfanyl]propanoic acid metabolite at 150 micromol/kg, po or 30 micromol/kg, iv measured upto 24 hrs by LC-MS/MS analysis; format: ADME, organism-based; conditions: in vivo, dose 150 µmol/kg; summary of the method: as §2
[22] = AUC (0 to t) in Slc3a1-knockout mouse by measuring total parent compound and (2R)-2-amino-3-[[(2R)-2-amino-3-(1,8-diazaspiro[4.5]decan-8-yl)-3-oxo-propyl]disulfanyl]propanoic acid metabolite at 150 micromol/kg, po or 30 micromol/kg, iv measured upto 24 hrs by LC-MS/MS analysis; format: ADME, organism-based; conditions: in vivo, dose 150 µmol/kg; summary of the method: as §2
[23] = Cmax in Slc3a1-knockout mouse at 150 micromol/kg, po or 30 micromol/kg, iv measured upto 24 hrs by LC-MS/MS analysis; format: ADME, organism-based; conditions: in vivo, dose 150 µmol/kg; summary of the method: as §2
[24] = Toxicity in SLC3A1-knockout male mouse assessed as increase in body weight at 150 micromol/kg, po administered daily for 8 weeks; format: organism-based; conditions: in vivo, 1344 h, at 150 µmol/kg
[25] = AUC (0 to t) in Slc3a1-knockout mouse at 150 micromol/kg, po or 30 micromol/kg, iv measured upto 24 hrs by LC-MS/MS analysis; format: ADME, organism-based; conditions: in vivo, dose 150 µmol/kg; summary of the method: as §2
[26] = as §3, with “mouse by measuring (2R)-2-amino-3-[[(2R)-2-amino-3-(1,8-diazaspiro[4.5]decan-8-yl)-3-oxo-propyl]disulfanyl]propanoic acid metabolite” for “mouse”; format: ADME, organism-based; conditions: in vivo, dose 150 µmol/kg; summary of the method: as §2

Ratio (Cystine [1]) | Ratio (Cystine [2]) | Ratio (Cystine [4]) | EC50 (Cystine [7]) [nM] | SMILES | Drug metabolism [3] | F [5] [%] | F [6] [%] | F [8] [%] | other results
0.3 | 0.52 | 0.32 | 59.8 | CN1CCN(C(=O)[C@@H](N)CSSC[C@H](N)C(=O)N2CCN(C)CC2)CC1 | metabolite_detected | 18 | 2.3 | 25 | 
0.21 | 0.4 | 0.27 | 3530 | COC(=O)[C@@H](N)CSSC[C@H](N)C(=O)OC |  |  |  |  | 

SMILES | Ratio (Cystine [1]) | Ratio (Cystine [2]) | Ratio (Cystine [4]) | EC50 (Cystine [7]) [nM] | Drug metabolism [3] | F [5] [%] | F [6] [%] | F [8] [%] | other results
N[C@@H](CSSC[C@H](N)C(=O)N1CCC2(CCCN2)CC1)C(=O)N1CCC2(CCCN2)CC1 | 0.01 | 0.01 | 0.04 | 29.5 | metabolite_detected | 22 | 16 | 27 | Vz/F_obs [9]: 0.007 micromol/kg/nmol/L; Activity [10]: 20.3 g; CL/F_obs [11]: 0.003 micromol/kg/nmol/L/hr; Activity [12]: Non-toxic; concentration [13]: 1 µM; CL/F_obs [14]: 0.008 micromol/kg/nmol/L/hr; concentration [15]: 2.1 µM; Activity [16]: Non-toxic; Cmax [17]: 16.9 µM; AUCt [18]: 40.963 µM·h; Activity (Cystine [19]): 8%; t1/2 [20]: 0.6 h; t1/2 [21]: 2.4 h; AUCt [22]: 59.505 µM·h; Cmax [23]: 11.4 µM; Activity [24]: 14.6%; AUCt [25]: 18.542 µM·h; Vz/F obs [26]: 0.0108 micromol/kg/nmol/L

Reference: ChEMBL document CHEMBL6074622, “8-l-Cystinyl Bis(1,8-diazaspiro[4.5]decane) as an Orally Bioavailable l-Cystine Crystallization Inhibitor for Cystinuria” (ACS Med Chem Lett, 2024)
